ChEMBL document CHEMBL4118244, “Design, synthesis and biological evaluation of benzofuran appended benzothiazepine derivatives as inhibitors of butyrylcholinesterase and antimicrobial agents” (Bioorg Med Chem, 2018)
Converted amounts (≈) assume the structure as drawn. The source made the active and inactive calls. The calls are words filed in the database; no cut-off is given here.

Assays:
Aspergillus brasiliensis [1] = assay: Antifungal activity against Aspergillus brasiliensis PTCC 5011 assessed as diameter of inhibition zone at 200 ug per disc after 72 hrs by agar disc diffusion method; type: functional
How it was run: (§1)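 Agar disc diffusion against mold. Compounds at 20 mg mL⁻¹ in DMSO, filter-sterilised. 6 mm discs carried 10 µl (200 µg per disc), with DMSO discs as negative control. Incubation 72 h at 30 °C. Read-out is growth inhibition zone diameter, mean of 3 repeats (±1 mm).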

Aspergillus brasiliensis [2] = assay: Antifungal activity against Aspergillus brasiliensis PTCC 5011; type: functional
Staphylococcus aureus [3] = assay: Antibacterial activity against Staphylococcus aureus ATCC 29737 assessed as diameter of inhibition zone at 200 ug per disc after 24 hrs by agar disc diffusion method; type: functional; conditions: ATCC 29737, 24 h, read-out: DIZ
How it was run: (§2)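 Agar disc diffusion. Compounds at 20 mg mL⁻¹ in DMSO, filter-sterilised. 100 µL of 10⁸ CFU mL⁻¹ bacteria spread on nutrient agar. 6 mm discs carried 10 µl (200 µg per disc), with DMSO discs as negative control. Incubation 24 h at 37 °C. Read-out is inhibition zone diameter, mean of 3 repeats (±1 mm).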

[4] = system: Staphylococcus epidermidis; assay: Antibacterial activity against Staphylococcus epidermidis ATCC 12228; type: functional
[5] = target: Acetylcholinesterase (Electrophorus electricus) (UniProt O42275); assay: Inhibition of electric eel AChE using acetylthiocholine iodide as substrate pretreated for 15 mins followed by substrate addition measured for 6 mins by Ellman's method
How it was run: (§3)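 Ellman spectrophotometric assay in 0.1 M phosphate buffer pH 8.0 with DTNB, 25 °C. AChE (electric eel, Type V-S) or BChE was preincubated 15 min with compound before adding acetylthiocholine iodide or butyrylthiocholine iodide, respectively. Absorbance change at 412 nm was read for 6 min. Five concentrations were tested in triplicate, corrected by a nonenzymatic blank, with a no-inhibitor reference.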

Candida albicans [6] = assay: Antifungal activity against Candida albicans ATCC 10231; type: functional
Aspergillus niger [7] = assay: Antifungal activity against Aspergillus niger ATCC 16404 assessed as diameter of inhibition zone at 200 ug per disc after 72 hrs by agar disc diffusion method; type: functional; how it was run: as §1
Cholinesterase = Cholinesterase (Equus caballus, UniProt P81908); assay: Inhibition of equine serum BChE using butyrylthiocholine iodide as substrate pretreated for 15 mins followed by substrate addition measured for 6 mins by Ellman's method; how it was run: as §3
Bacillus spizizenii [8] = assay: Antibacterial activity against Bacillus subtilis ATCC 6633; type: functional
Staphylococcus aureus [9] = assay: Antibacterial activity against Staphylococcus aureus ATCC 29737; type: functional
[10] = system: Staphylococcus epidermidis; assay: Antibacterial activity against Staphylococcus epidermidis ATCC 12228 assessed as diameter of inhibition zone at 200 ug per disc after 24 hrs by agar disc diffusion method; type: functional; conditions: for zone of inhibition at 200 µg/disc: ATCC 12228, 24 h, read-out: DIZ; how it was run: as §2
Bacillus spizizenii [11] = assay: Antibacterial activity against Bacillus subtilis ATCC 6633 assessed as diameter of inhibition zone at 200 ug per disc after 24 hrs by agar disc diffusion method; type: functional; conditions: for zone of inhibition at 200 µg/disc: ATCC 6633, 24 h, read-out: DIZ; how it was run: as §2
Candida albicans [12] = assay: Antifungal activity against Candida albicans ATCC 10231 assessed as diameter of inhibition zone at 200 ug per disc after 48 hrs by agar disc diffusion method; type: functional; conditions: ATCC 10231, 48 h, read-out: DIZ
How it was run: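 Yeast tested by agar disc diffusion. Compounds at 20 mg mL⁻¹ in DMSO, filter-sterilised. 6 mm discs carried 10 µl (200 µg per disc), with DMSO discs as negative control. Incubation 48 h at 30 °C. Zone diameter was averaged over 3 repeats (±1 mm).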

Aspergillus niger [13] = assay: Antifungal activity against Aspergillus niger ATCC 16404; type: functional
Klebsiella pneumoniae [14] = assay: Antibacterial activity against Klebsiella pneumoniae ATCC 10031 assessed as diameter of inhibition zone at 200 ug per disc after 24 hrs by agar disc diffusion method; type: functional; how it was run: as §2
Pseudomonas aeruginosa [15] = assay: Antibacterial activity against Pseudomonas aeruginosa ATCC 27853; type: functional
Klebsiella pneumoniae [16] = assay: Antibacterial activity against Klebsiella pneumoniae ATCC 10031; type: functional
Proteus vulgaris [17] = assay: Antibacterial activity against Proteus vulgaris PTCC 1182 assessed as diameter of inhibition zone at 200 ug per disc after 24 hrs by agar disc diffusion method; type: functional; how it was run: as §2
Shigella dysenteriae [18] = assay: Antibacterial activity against Shigella dysenteriae PTCC 1188 assessed as diameter of inhibition zone at 200 ug per disc after 24 hrs by agar disc diffusion method; type: functional; how it was run: as §2
Salmonella paratyphi [19] = assay: Antibacterial activity against Salmonella paratyphi A serotype ATCC 5702 assessed as diameter of inhibition zone at 200 ug per disc after 24 hrs by agar disc diffusion method; type: functional; how it was run: as §2
Escherichia coli [20] = assay: Antibacterial activity against Escherichia coli ATCC 10536 assessed as diameter of inhibition zone at 200 ug per disc after 24 hrs by agar disc diffusion method; type: functional; conditions: ATCC 10536, 24 h, read-out: DIZ; how it was run: as §2
Pseudomonas aeruginosa [21] = assay: Antibacterial activity against Pseudomonas aeruginosa ATCC 27853 assessed as diameter of inhibition zone at 200 ug per disc after 24 hrs by agar disc diffusion method; type: functional; conditions: ATCC 27853, 24 h, read-out: DIZ; how it was run: as §2
Salmonella paratyphi [22] = assay: Antibacterial activity against Salmonella paratyphi A serotype ATCC 5702; type: functional; conditions: Salmonella enterica subsp. enterica serovar Paratyphi A
Escherichia coli [23] = assay: Antibacterial activity against Escherichia coli ATCC 10536; type: functional
Shigella dysenteriae [24] = assay: Antibacterial activity against Shigella dysenteriae PTCC 1188; type: functional
Proteus vulgaris [25] = assay: Antibacterial activity against Proteus vulgaris PTCC 1182; type: functional

Sequence of Acetylcholinesterase (Electrophorus electricus) (O42275 24-633 limits assumed): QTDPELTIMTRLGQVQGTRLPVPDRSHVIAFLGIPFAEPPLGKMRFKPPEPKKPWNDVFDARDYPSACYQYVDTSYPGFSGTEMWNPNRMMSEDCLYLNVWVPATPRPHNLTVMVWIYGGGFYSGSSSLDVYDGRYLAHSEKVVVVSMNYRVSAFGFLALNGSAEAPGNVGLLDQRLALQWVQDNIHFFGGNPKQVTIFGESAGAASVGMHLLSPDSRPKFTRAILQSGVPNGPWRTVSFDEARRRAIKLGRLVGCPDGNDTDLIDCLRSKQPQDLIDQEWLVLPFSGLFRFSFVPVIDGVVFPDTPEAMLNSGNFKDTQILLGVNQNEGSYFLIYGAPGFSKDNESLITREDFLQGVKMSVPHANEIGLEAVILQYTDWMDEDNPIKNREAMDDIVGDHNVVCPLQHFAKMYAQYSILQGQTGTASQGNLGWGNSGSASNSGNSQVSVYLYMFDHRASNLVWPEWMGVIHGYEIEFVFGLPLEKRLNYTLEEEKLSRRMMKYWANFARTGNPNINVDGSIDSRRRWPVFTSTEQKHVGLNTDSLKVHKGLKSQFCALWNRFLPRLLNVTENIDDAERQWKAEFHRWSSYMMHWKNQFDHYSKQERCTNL
Sequence of Cholinesterase (P81908 whole entry): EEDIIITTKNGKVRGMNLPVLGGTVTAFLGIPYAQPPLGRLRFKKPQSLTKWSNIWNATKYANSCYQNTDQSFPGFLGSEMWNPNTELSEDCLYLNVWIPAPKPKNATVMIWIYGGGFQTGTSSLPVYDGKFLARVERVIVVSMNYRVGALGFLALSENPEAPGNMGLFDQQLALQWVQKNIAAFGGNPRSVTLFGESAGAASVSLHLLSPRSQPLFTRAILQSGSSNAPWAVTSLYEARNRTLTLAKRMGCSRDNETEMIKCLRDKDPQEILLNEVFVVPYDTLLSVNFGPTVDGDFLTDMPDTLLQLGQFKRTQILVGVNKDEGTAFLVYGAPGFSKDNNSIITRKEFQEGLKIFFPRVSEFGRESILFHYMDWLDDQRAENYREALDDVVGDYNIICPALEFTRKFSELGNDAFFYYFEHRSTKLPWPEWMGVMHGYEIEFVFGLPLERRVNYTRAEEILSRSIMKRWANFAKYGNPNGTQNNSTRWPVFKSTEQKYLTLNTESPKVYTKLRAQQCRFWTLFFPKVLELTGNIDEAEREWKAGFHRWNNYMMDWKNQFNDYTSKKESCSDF

## c1ccc2c(c1)N=C(c1cc3ccccc3o1)CC(c1cccc3ccccc13)S2 (stereo unspecified)
Aspergillus brasiliensis [1]; PTCC 5011, 72 h, read-out: DIZ
  zone of inhibition at 200 µg/disc: < 6 mm
Aspergillus brasiliensis [2]
  MIC: inactive
Staphylococcus aureus [3]
  zone of inhibition at 200 µg/disc: 10 mm
[4]
  MIC: 5 µg/mL (≈ 12.3 µM)
[5]
  inhibition: inactive
Candida albicans [6]
  MIC: 25 µg/mL (≈ 61.6 µM)
Aspergillus niger [7]; ATCC 16404, 72 h, read-out: DIZ
  zone of inhibition at 200 µg/disc: < 6 mm
Cholinesterase; read-out: IC50
  IC50: 63 µM
Bacillus spizizenii [8]
  MIC: inactive
Staphylococcus aureus [9]
  MIC: 5 µg/mL (≈ 12.3 µM)
[10]
  zone of inhibition at 200 µg/disc: 9 mm
Bacillus spizizenii [11]
  zone of inhibition at 200 µg/disc: < 6 mm
Candida albicans [12]
  zone of inhibition at 200 µg/disc: 14 mm
Aspergillus niger [13]
  MIC: inactive

## NYSTATIN
Aspergillus brasiliensis [1]
  inhibition zone (IZ): 23 mm
Aspergillus brasiliensis [2]
  MIC: 0.5 µg/mL
Candida albicans [6]
  MIC: 0.125 µg/mL
Aspergillus niger [7]
  inhibition zone (IZ): 27 mm
Aspergillus niger [13]
  MIC: 0.25 µg/mL

## COc1ccc(C2CC(c3cc4cc(Br)ccc4o3)=Nc3ccccc3S2)cc1 (stereo unspecified)
[5]
  inhibition: inactive
Cholinesterase; read-out: IC50
  IC50: 1 µM

## Brc1ccc2oc(C3=Nc4ccccc4SC(c4c[nH]c5ccccc45)C3)cc2c1 (stereo unspecified)
[5]
  inhibition: inactive
Cholinesterase; read-out: IC50
  IC50: 28 µM

## COc1cccc2cc(C3=Nc4ccccc4SC(c4ccccc4)C3)oc12 (stereo unspecified)
[5]
  inhibition: inactive
Cholinesterase; read-out: IC50
  IC50: 2.5 µM

## O=[N+]([O-])c1ccc2oc(C3=Nc4ccccc4SC(c4ccccc4)C3)cc2c1 (stereo unspecified)
[5]
  inhibition: inactive
Cholinesterase
  IC50: Not Active

## COc1cccc(C2CC(c3cc4ccccc4o3)=Nc3ccccc3S2)c1 (stereo unspecified)
[5]
  inhibition: inactive
Cholinesterase; read-out: IC50
  IC50: 4.1 µM

## COc1cccc(C2CC(c3cc4cc(Br)ccc4o3)=Nc3ccccc3S2)c1 (stereo unspecified)
[5]
  inhibition: inactive
Cholinesterase; read-out: IC50
  IC50: 1 µM

## Brc1ccc2oc(C3=Nc4ccccc4SC(c4ccccc4)C3)cc2c1 (stereo unspecified)
[5]
  inhibition: inactive
Cholinesterase; read-out: IC50
  IC50: 8.5 µM

## GENTAMICIN
Klebsiella pneumoniae [14]
  inhibition zone (IZ): 22 mm
Pseudomonas aeruginosa [15]
  MIC: inactive
Klebsiella pneumoniae [16]
  MIC: 0.25 µg/mL
Proteus vulgaris [17]
  inhibition zone (IZ): 23 mm
[10]
  inhibition zone (IZ): 35 mm
Bacillus spizizenii [11]
  inhibition zone (IZ): 21 mm
Shigella dysenteriae [18]
  inhibition zone (IZ): 18 mm
Salmonella paratyphi [19]; Salmonella enterica subsp. enterica serovar Paratyphi A
  inhibition zone (IZ): 21 mm

## Cc1ccc(C2CC(c3cc4cc(Br)ccc4o3)=Nc3ccccc3S2)cc1 (stereo unspecified)
[5]
  inhibition: inactive
Cholinesterase; read-out: IC50
  IC50: 8.5 µM

## CO[C@H]1/C=C/O[C@@]2(C)Oc3c(C)c(O)c4c(O)c(c(/C=N/N5CCN(C)CC5)c(O)c4c3C2=O)NC(=O)/C(C)=C\C=C\[C@H](C)[C@H](O)[C@@H](C)[C@@H](O)[C@@H](C)[C@H](OC(C)=O)[C@@H]1C [RIFAMPIN]
Klebsiella pneumoniae [14]; ATCC 10031, 24 h, read-out: DIZ
  zone of inhibition at 200 µg/disc: 7 mm
Escherichia coli [20]
  zone of inhibition at 200 µg/disc: 11 mm
Pseudomonas aeruginosa [21]
  zone of inhibition at 200 µg/disc: < 6 mm
Pseudomonas aeruginosa [15]
  MIC: inactive
Staphylococcus aureus [3]
  zone of inhibition at 200 µg/disc: 10 mm
[4]
  MIC: 0.25 µg/mL (≈ 0.304 µM)
Salmonella paratyphi [22]
  MIC: inactive
Klebsiella pneumoniae [16]
  MIC: 0.25 µg/mL (≈ 0.304 µM)
Escherichia coli [23]
  MIC: 0.5 µg/mL (≈ 0.608 µM)
Proteus vulgaris [17]; PTCC 1182, 24 h, read-out: DIZ
  zone of inhibition at 200 µg/disc: 10 mm
Bacillus spizizenii [8]
  MIC: 0.125 µg/mL (≈ 0.152 µM)
Staphylococcus aureus [9]
  MIC: 0.25 µg/mL (≈ 0.304 µM)
[10]
  zone of inhibition at 200 µg/disc: 40 mm
Bacillus spizizenii [11]
  zone of inhibition at 200 µg/disc: 13 mm
Shigella dysenteriae [24]
  MIC: 0.25 µg/mL (≈ 0.304 µM)
Proteus vulgaris [25]
  MIC: 0.125 µg/mL (≈ 0.152 µM)
Shigella dysenteriae [18]; PTCC 1188, 24 h, read-out: DIZ
  zone of inhibition at 200 µg/disc: 8 mm
Salmonella paratyphi [19]; Salmonella enterica, ATCC 5702, 24 h, read-out: DIZ
  zone of inhibition at 200 µg/disc: < 6 mm
